Here are results for 3 compounds from ChEMBL document CHEMBL4011617, “Ugi Reaction-Derived α-Acyl Aminocarboxamides Bind to Phosphatidylinositol 3-Kinase-Related Kinases, Inhibit HSF1-Dependent Heat Shock Response, and Induce Apoptosis in Multiple Myeloma Cells” (J Med Chem, 2017).

Assay [1] concerns INA-6. The assay is described as follows: Inhibition of heat shock response in human INA-6 cells assessed as reduction in HSF-1 mediated upregulation of the heat shock protein HSP27 at 50 uM preincubated for 4 hrs followed by HSP90 inhibitor and HSR inducer NVP-AUY922 addition measured after 4 hrs by Western blot method. The format is functional, cell-based. The method in brief: (§1)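 INA-6 myeloma cells pretreated with test compound for 4 h, then co-treated with the HSP90 inhibitor/HSR inducer NVP-AUY922 for a further 4 h. Cells harvested; HSP72, HSP27, HSF1 or phospho-HSF1 probed by Western blot with β-actin as loading control. DMSO-only cells were the negative control; NVP-AUY922-only cells were the positive control.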

Assay [2] relates to INA-6. The assay is described as follows: Inhibition of heat shock response in human INA-6 cells assessed as reduction in HSF-1 mediated upregulation of the heat shock protein HSP72 at 50 uM preincubated for 4 hrs followed by HSP90 inhibitor and HSR inducer NVP-AUY922 addition measured after 4 hrs by Western blot method. It is filed as functional, cell-based. The method in brief: as §1

Assay [3] relates to INA-6. In words: Induction of apoptosis in human INA-6 cells up to 50 uM after 72 hrs by annexin V-FITC/propidium iodide staining-based flow cytometry method. It is filed as functional, cell-based. The method in brief:
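INA-6 cells incubated three days with DMSO or increasing compound concentrations. Viability read by annexin V-FITC/propidium iodide staining and flow cytometry. Double-negative (viable) fractions used to fit dose-response curves from three independent experiments; mean ± SD reported.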

The test system of assay [4] is INA-6. In words: Inhibition of heat shock response in human INA-6 cells assessed as reduction in HSF-1 mediated upregulation of the heat shock protein HSP72 at 50 uM preincubated for 4 hrs followed by HSP90 inhibitor and HSR inducer NVP-AUY922 addition measured after 4 hrs by ELISA. It is filed as functional, cell-based. In outline: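 HSP72 quantified by ELISA in the same protein lysates used for Western blots. INA-6 cells received compound for 4 h, then NVP-AUY922 co-treatment for 4 h more to stimulate HSF1. DMSO-only and NVP-AUY922-only cells served as negative and positive controls.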

Assay [5] has as its system INA-6. The assay is described as follows: Effect on NVP-AUY922-induced HSF-1 mRNA expression in human INA-6 cells at 50 uM preincubated for 4 hrs followed by NVP-AUY922 addition measured after 4 hrs by RT-PCR method. It is filed as functional, cell-based. In outline:
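INA-6 cells exposed to compound for 4 h, then co-treated with 10 nM NVP-AUY922 for another 4 h. Total RNA isolated; HSP27, HSP72 and HSF1 transcripts measured by real-time PCR and normalized to α-tubulin. Means and standard deviations from three independent experiments.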

Assay [6] deals with INA-6. The assay is described as follows: Inhibition of heat shock response in human INA-6 cells assessed as reduction in HSF-1 mediated upregulation of the heat shock protein HSP27 at 50 uM preincubated for 4 hrs followed by HSP90 inhibitor and HSR inducer NVP-AUY922 addition measured after 4 hrs by ELISA. The format is functional, cell-based.
Assay [7] deals with CCR4-NOT transcription complex subunit 3 (Homo sapiens) (UniProt O75175). In words: Binding affinity to CCR4-NOT transcription complex subunit 3 in human INA-6 cells after 3 hrs by nanoLC-MS/MS method. The format is cell-based. In outline: (§2)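 The biotinylated inhibitor was loaded on streptavidin beads, with empty beads as the control. Eluates were trypsin-digested and run by nanoLC-MS/MS. Inhibitor/control ratios came from label-free quantification, taken as medians of five biological replicates. Enrichment was called at Benjamini-Hochberg-adjusted limma p < 0.02.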

Assay [8] deals with Serine/threonine-protein kinase mTOR (Homo sapiens) (UniProt P42345). In words: Binding affinity to mTOR protein in human INA-6 cells after 3 hrs by nanoLC-MS/MS method. The format is cell-based. The method in brief: as §2
Assay [9] has as its target Serine-protein kinase ATM (Homo sapiens) (UniProt Q13315). The assay is described as follows: Binding affinity to ATM protein in human INA-6 cells after 3 hrs by nanoLC-MS/MS method. The format is cell-based. The method in brief:
as §2

Assay [10] has as its target Serine/threonine-protein kinase ATR (Homo sapiens) (UniProt Q13535). The assay is described as follows: Binding affinity to ATR protein in human INA-6 cells after 3 hrs by nanoLC-MS/MS method. It is filed as cell-based. The method in brief: as §2
Assay [11] addresses DNA-dependent protein kinase catalytic subunit (Homo sapiens) (UniProt P78527). The assay is described as follows: Binding affinity to PRKDC protein in human INA-6 cells after 3 hrs by nanoLC-MS/MS method. The format is cell-based. In outline:
as §2

Assay [12] addresses CCR4-NOT transcription complex subunit 6-like (Homo sapiens) (UniProt Q96LI5). In words: Binding affinity to CCR4-NOT transcription complex subunit 6-like in human INA-6 cells after 3 hrs by nanoLC-MS/MS method. The format is cell-based. In outline: as §2
For assay [13], the target named is CCR4-NOT transcription complex subunit 7 (Homo sapiens) (UniProt Q9UIV1). The assay is described as follows: Binding affinity to CCR4-NOT transcription complex subunit 7 in human INA-6 cells after 3 hrs by nanoLC-MS/MS method. The format is cell-based. The method in brief:
as §2

The target of assay [14] is CCR4-NOT transcription complex subunit 2 (Homo sapiens) (UniProt Q9NZN8). In words: Binding affinity to CCR4-NOT transcription complex subunit 2 in human INA-6 cells after 3 hrs by nanoLC-MS/MS method. It is filed as cell-based. The method in brief: as §2
The target in assay [15] is CCR4-NOT transcription complex subunit 1 (Homo sapiens) (UniProt A5YKK6). In words: Binding affinity to CCR4-NOT transcription complex subunit 1 in human INA-6 cells after 3 hrs by nanoLC-MS/MS method. The format is cell-based. The method in brief:
as §2

The target of assay [16] is CCR4-NOT transcription complex subunit 9 (Homo sapiens) (UniProt Q92600). The assay is described as follows: Binding affinity to RCD1 protein in human INA-6 cells after 3 hrs by nanoLC-MS/MS method. It is filed as cell-based. In outline: as §2

Active and inactive are the calls of the source. The rule behind the calls is not given here.

Chain of CCR4-NOT transcription complex subunit 9 (Homo sapiens) (Q92600 whole entry, one chain of several): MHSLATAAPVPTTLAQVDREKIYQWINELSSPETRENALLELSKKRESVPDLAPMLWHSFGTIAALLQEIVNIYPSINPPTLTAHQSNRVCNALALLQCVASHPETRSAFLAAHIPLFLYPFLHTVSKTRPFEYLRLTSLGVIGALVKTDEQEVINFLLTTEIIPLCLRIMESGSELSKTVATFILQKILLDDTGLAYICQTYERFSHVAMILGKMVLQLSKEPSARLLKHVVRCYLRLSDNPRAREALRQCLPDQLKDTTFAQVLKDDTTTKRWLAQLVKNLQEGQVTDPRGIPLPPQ
Chain of Serine-protein kinase ATM (Homo sapiens) (Q13315 whole entry): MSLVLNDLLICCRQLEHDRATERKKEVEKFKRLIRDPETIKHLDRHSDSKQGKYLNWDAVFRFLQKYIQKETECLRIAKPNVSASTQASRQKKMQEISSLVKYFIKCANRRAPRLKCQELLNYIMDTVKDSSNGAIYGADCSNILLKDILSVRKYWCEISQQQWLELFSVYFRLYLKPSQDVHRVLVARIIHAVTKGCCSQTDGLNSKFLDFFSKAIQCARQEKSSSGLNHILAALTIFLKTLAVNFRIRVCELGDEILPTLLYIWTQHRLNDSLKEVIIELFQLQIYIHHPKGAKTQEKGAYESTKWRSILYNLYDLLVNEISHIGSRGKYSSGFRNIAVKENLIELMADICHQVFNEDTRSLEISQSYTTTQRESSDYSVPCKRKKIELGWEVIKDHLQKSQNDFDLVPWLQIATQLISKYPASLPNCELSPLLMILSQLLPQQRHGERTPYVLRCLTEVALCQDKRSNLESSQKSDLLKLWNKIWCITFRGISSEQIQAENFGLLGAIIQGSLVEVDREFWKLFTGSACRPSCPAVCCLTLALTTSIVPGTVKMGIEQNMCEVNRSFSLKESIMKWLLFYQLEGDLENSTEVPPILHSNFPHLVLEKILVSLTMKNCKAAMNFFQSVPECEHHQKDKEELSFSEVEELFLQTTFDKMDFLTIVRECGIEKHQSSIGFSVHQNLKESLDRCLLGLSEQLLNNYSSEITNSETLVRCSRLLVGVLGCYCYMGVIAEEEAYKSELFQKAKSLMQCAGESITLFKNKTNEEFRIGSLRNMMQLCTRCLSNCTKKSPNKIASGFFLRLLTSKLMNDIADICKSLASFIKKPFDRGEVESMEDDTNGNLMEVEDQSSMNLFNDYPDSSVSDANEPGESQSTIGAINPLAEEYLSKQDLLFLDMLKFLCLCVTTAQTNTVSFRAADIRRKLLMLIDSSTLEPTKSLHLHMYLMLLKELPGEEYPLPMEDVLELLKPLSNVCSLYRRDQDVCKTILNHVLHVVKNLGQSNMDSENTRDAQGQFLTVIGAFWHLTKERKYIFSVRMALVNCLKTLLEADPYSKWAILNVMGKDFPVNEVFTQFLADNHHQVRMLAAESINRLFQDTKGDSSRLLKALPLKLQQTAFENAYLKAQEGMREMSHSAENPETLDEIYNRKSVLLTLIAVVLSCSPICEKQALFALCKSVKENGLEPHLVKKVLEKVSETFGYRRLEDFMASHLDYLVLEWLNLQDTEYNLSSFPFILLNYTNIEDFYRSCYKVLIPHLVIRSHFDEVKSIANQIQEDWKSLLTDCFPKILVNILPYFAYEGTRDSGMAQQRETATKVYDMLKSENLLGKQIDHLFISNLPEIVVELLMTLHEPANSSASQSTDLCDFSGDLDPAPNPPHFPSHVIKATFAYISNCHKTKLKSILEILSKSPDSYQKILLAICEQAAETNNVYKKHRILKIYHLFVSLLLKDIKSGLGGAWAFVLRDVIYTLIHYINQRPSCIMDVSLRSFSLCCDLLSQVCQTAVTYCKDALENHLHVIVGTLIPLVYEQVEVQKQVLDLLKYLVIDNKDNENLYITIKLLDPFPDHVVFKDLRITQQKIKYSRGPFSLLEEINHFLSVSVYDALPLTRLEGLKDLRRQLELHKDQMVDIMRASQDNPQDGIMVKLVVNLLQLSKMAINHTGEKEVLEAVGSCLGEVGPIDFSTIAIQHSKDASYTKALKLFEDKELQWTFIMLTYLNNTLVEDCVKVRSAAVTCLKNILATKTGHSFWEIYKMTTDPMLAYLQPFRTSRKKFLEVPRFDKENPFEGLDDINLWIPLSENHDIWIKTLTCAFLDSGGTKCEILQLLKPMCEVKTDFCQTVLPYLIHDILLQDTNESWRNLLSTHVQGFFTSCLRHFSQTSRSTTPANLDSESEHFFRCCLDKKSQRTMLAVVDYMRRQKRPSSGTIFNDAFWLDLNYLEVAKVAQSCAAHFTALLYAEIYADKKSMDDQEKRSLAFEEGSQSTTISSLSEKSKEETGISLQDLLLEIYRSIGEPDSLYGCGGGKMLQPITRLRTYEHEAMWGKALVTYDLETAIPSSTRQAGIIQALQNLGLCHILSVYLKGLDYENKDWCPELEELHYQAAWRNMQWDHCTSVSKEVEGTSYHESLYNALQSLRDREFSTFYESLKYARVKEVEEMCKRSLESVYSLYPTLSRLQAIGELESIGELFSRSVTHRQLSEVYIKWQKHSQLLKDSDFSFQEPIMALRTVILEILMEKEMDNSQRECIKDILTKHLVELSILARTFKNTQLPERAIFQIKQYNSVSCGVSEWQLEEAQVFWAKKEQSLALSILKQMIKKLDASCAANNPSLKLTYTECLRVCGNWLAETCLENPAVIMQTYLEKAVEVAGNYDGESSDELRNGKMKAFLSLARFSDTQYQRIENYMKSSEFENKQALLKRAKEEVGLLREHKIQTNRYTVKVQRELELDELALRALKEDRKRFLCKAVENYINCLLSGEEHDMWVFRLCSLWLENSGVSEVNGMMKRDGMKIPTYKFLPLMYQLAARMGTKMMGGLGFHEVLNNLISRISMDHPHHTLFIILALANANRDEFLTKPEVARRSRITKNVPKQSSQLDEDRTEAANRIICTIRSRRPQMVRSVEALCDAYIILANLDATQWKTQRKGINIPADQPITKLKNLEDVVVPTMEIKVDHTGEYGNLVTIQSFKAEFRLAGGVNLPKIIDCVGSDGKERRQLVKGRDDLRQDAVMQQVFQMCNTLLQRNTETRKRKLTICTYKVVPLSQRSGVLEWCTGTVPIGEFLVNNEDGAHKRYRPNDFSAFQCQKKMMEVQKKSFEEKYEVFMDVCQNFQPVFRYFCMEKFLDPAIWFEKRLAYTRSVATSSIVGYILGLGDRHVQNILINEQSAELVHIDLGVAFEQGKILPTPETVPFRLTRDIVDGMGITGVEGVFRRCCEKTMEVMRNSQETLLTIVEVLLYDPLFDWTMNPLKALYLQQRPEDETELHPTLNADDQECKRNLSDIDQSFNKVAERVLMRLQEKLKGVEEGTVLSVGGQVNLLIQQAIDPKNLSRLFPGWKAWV
Chain of CCR4-NOT transcription complex subunit 3 (Homo sapiens) (O75175 whole entry, one chain of several): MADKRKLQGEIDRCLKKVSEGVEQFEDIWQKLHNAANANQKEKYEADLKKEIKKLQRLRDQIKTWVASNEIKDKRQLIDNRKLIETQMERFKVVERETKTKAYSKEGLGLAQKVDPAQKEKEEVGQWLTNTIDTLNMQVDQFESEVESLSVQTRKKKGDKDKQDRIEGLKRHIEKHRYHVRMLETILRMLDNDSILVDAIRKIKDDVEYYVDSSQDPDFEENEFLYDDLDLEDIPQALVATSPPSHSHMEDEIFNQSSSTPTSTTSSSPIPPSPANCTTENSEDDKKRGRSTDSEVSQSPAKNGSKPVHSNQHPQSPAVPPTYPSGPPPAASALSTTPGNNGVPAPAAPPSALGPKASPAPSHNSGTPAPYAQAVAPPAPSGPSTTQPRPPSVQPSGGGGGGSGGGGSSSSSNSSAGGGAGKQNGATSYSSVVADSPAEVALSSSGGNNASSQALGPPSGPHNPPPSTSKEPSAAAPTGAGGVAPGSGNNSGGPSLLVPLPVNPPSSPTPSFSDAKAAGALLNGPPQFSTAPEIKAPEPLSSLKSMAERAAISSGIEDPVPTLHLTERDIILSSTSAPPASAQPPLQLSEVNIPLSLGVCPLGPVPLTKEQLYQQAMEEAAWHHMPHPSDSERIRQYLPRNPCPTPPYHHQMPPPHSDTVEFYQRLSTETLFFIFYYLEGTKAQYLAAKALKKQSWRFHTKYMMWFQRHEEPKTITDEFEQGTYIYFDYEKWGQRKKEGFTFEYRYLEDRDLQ
Chain of CCR4-NOT transcription complex subunit 7 (Homo sapiens) (Q9UIV1 whole entry, one chain of several): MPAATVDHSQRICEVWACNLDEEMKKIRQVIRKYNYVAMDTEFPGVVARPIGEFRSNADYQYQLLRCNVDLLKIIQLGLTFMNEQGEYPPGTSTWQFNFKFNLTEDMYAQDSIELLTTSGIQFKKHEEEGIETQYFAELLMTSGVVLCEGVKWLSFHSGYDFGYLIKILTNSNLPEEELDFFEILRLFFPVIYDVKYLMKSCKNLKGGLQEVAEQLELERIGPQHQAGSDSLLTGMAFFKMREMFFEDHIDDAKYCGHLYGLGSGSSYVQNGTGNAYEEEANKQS
Chain of CCR4-NOT transcription complex subunit 2 (Homo sapiens) (Q9NZN8 whole entry, one chain of several): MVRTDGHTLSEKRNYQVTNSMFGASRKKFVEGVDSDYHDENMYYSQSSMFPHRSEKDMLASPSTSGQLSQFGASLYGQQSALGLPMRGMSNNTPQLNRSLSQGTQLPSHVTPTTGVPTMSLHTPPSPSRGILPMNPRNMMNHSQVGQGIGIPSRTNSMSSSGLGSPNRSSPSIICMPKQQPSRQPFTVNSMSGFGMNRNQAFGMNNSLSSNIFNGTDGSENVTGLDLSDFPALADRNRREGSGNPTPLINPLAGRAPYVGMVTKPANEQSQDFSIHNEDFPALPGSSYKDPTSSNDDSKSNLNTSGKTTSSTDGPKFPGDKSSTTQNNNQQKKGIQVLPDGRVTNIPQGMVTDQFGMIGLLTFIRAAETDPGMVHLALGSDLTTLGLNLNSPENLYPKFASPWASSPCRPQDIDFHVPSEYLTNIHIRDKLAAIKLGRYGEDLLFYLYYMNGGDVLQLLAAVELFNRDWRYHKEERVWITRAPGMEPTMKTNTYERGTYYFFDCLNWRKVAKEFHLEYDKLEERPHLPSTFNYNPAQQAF

As for `COc1ccc(/C=C/C(=O)N(Cc2ccc(OC)cc2)C(C(=O)NCc2ccccc2)c2ccccc2Br)cc1` (racemic), the “activity call (active/not active) for inhibition of HSP27 upregulation” value in [1] was “inactive”. Besides, in assay [2], the “heat shock response inhibition (active/not active)” value is “inactive”. In addition, the result in [3] and in assay [5] was inactive. Moreover, in [4], the “HSP72 upregulation inhibition (active/not active)” value was “inactive”.
`O=C(NCc1ccccc1)C(c1ccc(O)cc1)N(C(=O)CCc1ccccc1)C1CC1` (racemic): in [1], the “activity call (active/not active) for inhibition of HSP27 upregulation” value was “inactive”. For the same compound, the “heat shock response inhibition (active/not active)” value in assay [2] and in assay [6] was “inactive” in each case. Moreover, the “HSP72 upregulation inhibition (active/not active)” value in assay [4] is “inactive”. In addition, the result in assay [5] was inactive.
In the case of `O=C(CCCC[C@@H]1SC[C@@H]2NC(=O)N[C@@H]21)NCCOCCOCCNCCCCOc1ccc(CCC(=O)N(C2CC2)C(C(=O)NCc2ccccc2)c2ccc(Br)cc2)cc1` (mixture of isomers), the outcome in [7], in assay [8], in assay [9], in [10], in assay [11] and in assay [12] was Active. Also, the result in [13], in [14], in assay [15] and in assay [16] was Active. Further, the “activity call (active/not active) for inhibition of HSP27 upregulation” value in assay [1] was “inactive”. Besides, the “heat shock response inhibition (active/not active)” value in [6] is “inactive”. In addition, the “HSP72 upregulation inhibition (active/not active)” value in [4] is “inactive”.
